From ChEMBL document CHEMBL4138126, “Synthesis, antiproliferative, anti-tubulin activity, and docking study of new 1,2,4-triazoles as potential combretastatin analogues” (Eur J Med Chem, 2017)

Experiments:
[1] = system: SF-295; test: Growth inhibition of human SF295 cells assessed as cell growth at 10 uM after 48 hrs by sulforhodamine B assay; assay type: functional; details: SF-295, 48 h, read-out: Activity
How it was run: (§1)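 NCI 60-cell-line panel screen (nine cancer types). Compounds added at single concentration 10^-5 M, cultures incubated 48 h; growth inhibition percentages reported.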

[2] = system: A498; test: Growth inhibition of human A498 cells assessed as cell growth at 10 uM after 48 hrs by sulforhodamine B assay; assay type: functional; details: A498, 48 h, read-out: Activity; how it was run: as §1
[3] = system: NCI-H522; test: Growth inhibition of human NCI-H522 cells assessed as cell growth at 10 uM after 48 hrs by sulforhodamine B assay; assay type: functional; details: NCI-H522, 48 h, read-out: Activity; how it was run: as §1
[4] = system: NCI-H226; test: Growth inhibition of human NCI-H226 cells assessed as cell growth at 10 uM after 48 hrs by sulforhodamine B assay; assay type: functional; details: NCI-H226, 48 h, read-out: Activity; how it was run: as §1
[5] = system: SK-OV-3; test: Growth inhibition of human SKOV3 cells assessed as cell growth at 10 uM after 48 hrs by sulforhodamine B assay; assay type: functional; details: SK-OV-3, 48 h, read-out: Activity; how it was run: as §1
[6] = system: OVCAR-3; test: Growth inhibition of human OVCAR3 cells assessed as cell growth at 10 uM after 48 hrs by sulforhodamine B assay; assay type: functional; details: OVCAR-3, 48 h, read-out: Activity; how it was run: as §1
[7] = system: HT-29; test: Growth inhibition of human HT-29 cells assessed as cell growth at 10 uM after 48 hrs by sulforhodamine B assay; assay type: functional; details: HT-29, 48 h, read-out: Activity; how it was run: as §1
[8] = system: RXF 393; test: Growth inhibition of human RXF393 cells assessed as cell growth at 10 uM after 48 hrs by sulforhodamine B assay; assay type: functional; details: RXF 393, 48 h, read-out: Activity; how it was run: as §1
[9] = system: SF-539; test: Growth inhibition of human SF539 cells assessed as cell growth at 10 uM after 48 hrs by sulforhodamine B assay; assay type: functional; details: SF-539, 48 h, read-out: Activity; how it was run: as §1
[10] = system: PC-3; test: Growth inhibition of human PC3 cells assessed as cell growth at 10 uM after 48 hrs by sulforhodamine B assay; assay type: functional; details: PC-3, 48 h, read-out: Activity; how it was run: as §1
[11] = system: LOX IMVI; test: Growth inhibition of human LOXIMVI cells assessed as cell growth at 10 uM after 48 hrs by sulforhodamine B assay; assay type: functional; details: read-out: Activity; how it was run: as §1
[12] = system: 786-0; test: Growth inhibition of human 786-0 cells assessed as cell growth at 10 uM after 48 hrs by sulforhodamine B assay; assay type: functional; details: 786-0, 48 h, read-out: Activity; how it was run: as §1
[13] = system: RPMI-8226; test: Growth inhibition of human RPMI8226 cells assessed as cell growth at 10 uM after 48 hrs by sulforhodamine B assay; assay type: functional; details: RPMI-8226, 48 h, read-out: Activity; how it was run: as §1
[14] = system: HepG2; test: Cytotoxicity in human HepG2 cells assessed as reduction in cell viability incubated for 48 hrs by MTT assay; assay type: functional, cell-based; details: HepG2, 48 h
How it was run: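 HepG2 and HL60 (ATCC) grown in DMEM with 10% FBS, 2 mM L-glutamine, penicillin/streptomycin, amphotericin B at 37 °C, 5% CO2. Samples dissolved in DMSO, diluted thousandfold in assay. Cells seeded in serum-free medium, treated with serial concentrations 48 h; MTT 4 h, formazan dissolved in acidified isopropanol, A570. Triplicates averaged; viability relative to untreated/vehicle control.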

[15] = system: HOP-92; test: Growth inhibition of human HOP92 cells assessed as cell growth at 10 uM after 48 hrs by sulforhodamine B assay; assay type: functional; details: HOP-92, 48 h, read-out: Activity; how it was run: as §1
[16] = system: NCI-H23; test: Growth inhibition of human NCI-H23 cells assessed as cell growth at 10 uM after 48 hrs by sulforhodamine B assay; assay type: functional; details: NCI-H23, 48 h, read-out: Activity; how it was run: as §1
[17] = system: OVCAR-4; test: Growth inhibition of human OVCAR4 cells assessed as cell growth at 10 uM after 48 hrs by sulforhodamine B assay; assay type: functional; details: OVCAR-4, 48 h, read-out: Activity; how it was run: as §1
[18] = system: T47D; test: Growth inhibition of human T47D cells assessed as cell growth at 10 uM after 48 hrs by sulforhodamine B assay; assay type: functional; details: read-out: Activity
How it was run: (§2)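 NCI 60-cell-line panel from nine tumour types (leukaemia, lung, colon, CNS, melanoma, ovarian, renal, prostate, breast). Each compound was added at one single concentration, and cultures were incubated for 48 h. Results are reported as percent growth inhibition.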

[19] = system: MDA-MB-435; test: Growth inhibition of human MDA-MB-435 cells assessed as cell growth at 10 uM after 48 hrs by sulforhodamine B assay; assay type: functional; details: MDA-MB-435, 48 h, read-out: Activity; how it was run: as §1
[20] = system: SW-620; test: Growth inhibition of human SW620 cells assessed as cell growth at 10 uM after 48 hrs by sulforhodamine B assay; assay type: functional; details: SW-620, 48 h, read-out: Activity; how it was run: as §2
[21] = system: SK-MEL-2; test: Growth inhibition of human SK-MEL-2 cells assessed as cell growth at 10 uM after 48 hrs by sulforhodamine B assay; assay type: functional; details: SK-MEL-2, 48 h, read-out: Activity; how it was run: as §1
[22] = system: SNB-75; test: Growth inhibition of human SNB75 cells assessed as cell growth at 10 uM after 48 hrs by sulforhodamine B assay; assay type: functional; details: SNB-75, 48 h, read-out: Activity; how it was run: as §2
[23] = system: Malme-3M; test: Growth inhibition of human MALME-3M cells assessed as cell growth at 10 uM after 48 hrs by sulforhodamine B assay; assay type: functional; details: read-out: Activity; how it was run: as §1
[24] = system: M14; test: Growth inhibition of human M14 cells assessed as cell growth at 10 uM after 48 hrs by sulforhodamine B assay; assay type: functional; details: M14, 48 h, read-out: Activity; how it was run: as §1
[25] = system: OVCAR-5; test: Growth inhibition of human OVCAR5 cells assessed as cell growth at 10 uM after 48 hrs by sulforhodamine B assay; assay type: functional; details: OVCAR-5, 48 h, read-out: Activity; how it was run: as §1
[26] = system: SNB-19; test: Growth inhibition of human SNB19 cells assessed as cell growth at 10 uM after 48 hrs by sulforhodamine B assay; assay type: functional; details: SNB-19, 48 h, read-out: Activity; how it was run: as §2
[27] = system: NCI/ADR-RES; test: Growth inhibition of human NCI-ADR-RES cells assessed as cell growth at 10 uM after 48 hrs by sulforhodamine B assay; assay type: functional; details: read-out: Activity; how it was run: as §1
[28] = system: DU-145; test: Growth inhibition of human DU145 cells assessed as cell growth at 10 uM after 48 hrs by sulforhodamine B assay; assay type: functional; details: DU-145, 48 h, read-out: Activity; how it was run: as §1
[29] = system: KM12; test: Growth inhibition of human KM12 cells assessed as cell growth at 10 uM after 48 hrs by sulforhodamine B assay; assay type: functional; details: KM12, 48 h, read-out: Activity; how it was run: as §1
[30] = system: CCRF-CEM; test: Growth inhibition of human CCRF-CEM cells assessed as cell growth at 10 uM after 48 hrs by sulforhodamine B assay; assay type: functional; details: read-out: Activity; how it was run: as §1
[31] = system: HCT-15; test: Growth inhibition of human HCT15 cells assessed as cell growth at 10 uM after 48 hrs by sulforhodamine B assay; assay type: functional; details: HCT-15, 48 h, read-out: Activity; how it was run: as §1
[32] = system: MCF7; test: Growth inhibition of human MCF7 cells assessed as cell growth at 10 uM after 48 hrs by sulforhodamine B assay; assay type: functional; details: MCF7, 48 h, read-out: Activity; how it was run: as §1

Structure (SMILES)	growth at 10 µM [1] [%]	growth at 10 µM [2] [%]	growth at 10 µM [3] [%]	growth at 10 µM [4] [%]	growth at 10 µM [5] [%]	growth at 10 µM [6] [%]	growth at 10 µM [7] [%]	growth at 10 µM [8] [%]	growth at 10 µM [9] [%]	growth at 10 µM [10] [%]	growth at 10 µM [11] [%]	growth at 10 µM [12] [%]	growth at 10 µM [13] [%]	IC50 [14] [µM]	growth at 10 µM [15] [%]	growth at 10 µM [16] [%]	growth at 10 µM [17] [%]	growth at 10 µM [18] [%]	growth at 10 µM [19] [%]	growth at 10 µM [20] [%]	also measured
CCOc1ccc(-n2nc(C(=O)Nc3ccc(F)c(F)c3)nc2-c2cc(OC)c(OC)c(OC)c2)cc1	60.5	68.9	61.1	69.1	85.2	61	74.6	84.6	96.6	47.1	66.4	85	12.3	31.8	67	77.3	66.1	41.7	70.3	89.9	growth at 10 µM [21]: 78.4%; growth at 10 µM [22]: 74.4%; growth at 10 µM [23]: 86.7%; growth at 10 µM [24]: 70.2%; growth at 10 µM [25]: 101%; growth at 10 µM [26]: 86.8%; growth at 10 µM [27]: 67.5%; growth at 10 µM [28]: 80%; growth at 10 µM [29]: 56.7%; growth at 10 µM [30]: 44.1%; growth at 10 µM [31]: 63.8%; growth at 10 µM [32]: 78.8%
CCOc1ccc(-n2nc(C(=O)NCc3ccccc3OC)nc2-c2cc(OC)c(OC)c(OC)c2)cc1	34.8	30	35.7	62.5	67.1	49.4	40.6	43.5	49.2	24.6	36.3	41.5	26.9	0.62	29	60.8	23.4	17	22.1	58	growth at 10 µM [21]: 41.5%; growth at 10 µM [22]: 30%; growth at 10 µM [23]: 87.5%; growth at 10 µM [24]: 42.1%; growth at 10 µM [25]: 74.2%; growth at 10 µM [26]: 45.2%; growth at 10 µM [27]: 27.8%; growth at 10 µM [28]: 65.2%; growth at 10 µM [29]: 33.8%; growth at 10 µM [30]: 39.7%; growth at 10 µM [31]: 29%; growth at 10 µM [32]: 22.1%
CCOc1ccc(-n2nc(C(=O)Nc3cc(F)cc(F)c3)nc2-c2cc(OC)c(OC)c(OC)c2)cc1	84.6	56	61.6	77.2	93	93.6	89	88.2	82.4	69.9	86.6	82.1	69.4	36.5	67.8	84	84.8	55.9	91	99.3	growth at 10 µM [21]: 92.9%; growth at 10 µM [22]: 58%; growth at 10 µM [23]: 97.5%; growth at 10 µM [24]: 98%; growth at 10 µM [25]: 98.8%; growth at 10 µM [26]: 73.3%; growth at 10 µM [27]: 81.7%; growth at 10 µM [28]: 98.2%; growth at 10 µM [29]: 85.9%; growth at 10 µM [30]: 84.1%; growth at 10 µM [31]: 77.9%; growth at 10 µM [32]: 79%
COc1cccc(-n2nc(C(=O)Nc3ccccc3)nc2-c2cc(OC)c(OC)c(OC)c2)c1	91.9	100	65.5	96.9	102	99.9	79.9	97.9	93.6	90	102	79.4	108	6.53	97.9	111	81.8	62.2	90.4	100	growth at 10 µM [21]: 98%; growth at 10 µM [22]: 55.5%; growth at 10 µM [23]: 95.9%; growth at 10 µM [24]: 102%; growth at 10 µM [25]: 89.5%; growth at 10 µM [26]: 102%; growth at 10 µM [27]: 93.1%; growth at 10 µM [28]: 104%; growth at 10 µM [29]: 96.6%; growth at 10 µM [30]: 105%; growth at 10 µM [31]: 88%; growth at 10 µM [32]: 91.6%
